Reference: ChEMBL document CHEMBL1136302, “Modified 3-alkyl-1,8-dibenzylxanthines as GTP-competitive inhibitors of phosphoenolpyruvate carboxykinase” (Bioorg Med Chem Lett, 2003)

What was measured:
[1] = Inhibitory activity against human cytosolic phosphoenolpyruvate carboxykinase (PEPCK) enzyme at a concentration of 500 uM
Procedure, shortened: (§1)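 The same coupled GST-PEPCK assay was run in 30 mM potassium phosphate pH 7.6 at room temperature. It used 0.3 mM each of GTP and OAA, plus Mg2+/Mn2+, ADP, NADH and BSA, with pyruvate kinase and lactate dehydrogenase coupling. Rate was read at 340 over 20 min. Percent inhibition is given at the highest concentration tested, as the duplicate average.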

[2] = Inhibitory activity against human cytosolic phosphoenolpyruvate carboxykinase (PEPCK) enzyme at a concentration of 25 uM; procedure, shortened: as §1
[3] = Inhibitory activity against human cytosolic phosphoenolpyruvate carboxykinase (PEPCK) enzyme
Procedure, shortened: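 Recombinant human cytosolic GST-PEPCK at room temperature in 30 mM potassium phosphate pH 7.6 with 0.3 mM GTP, 0.3 mM OAA, 3 mM MgCl2, 0.075 mM MnCl2, 1 mM DTT, 0.2 mM ADP, 1 mM NADH and 1 mg/mL BSA. Coupled to pyruvate kinase and lactate dehydrogenase (0.9 U/mL each). Absorbance change at 340 read over 20 min. Eight concentrations in duplicate, averaged; IC50 derived.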

| IC50 [3] | SMILES | other results |
| --- | --- | --- |
| 2.11 µM | CCCCn1c(=O)n(Cc2ccccc2F)c(=O)c2[nH]c(Cc3ccc(NC(C)=O)cc3)nc21 | – |
| 8.15 µM | CCCCn1c(=O)n(Cc2ccccc2)c(=O)c2[nH]c(Cc3ccc(NC(C)=O)cc3)nc21 | – |

The remaining lines, values behind:

| SMILES | IC50 [3] | other results |
| --- | --- | --- |
| C=CCn1c(=O)c2[nH]c(-c3ccc(NC(C)=O)cc3)nc2n(CCCC)c1=O | – | inhibition [1]: 1.7% |
| C=CCn1c(=O)c2[nH]c(Cc3ccccc3)nc2n(CCCC)c1=O | – | inhibition [2]: 29% |
| C=CCn1c(=O)c2c(nc(C)n2CC)n(CCCC)c1=O | – | inhibition [1]: 34% |
| CCCCn1c(=O)n(CCOC)c(=O)c2[nH]c(Cc3ccc(NC(C)=O)cc3)nc21 | – | inhibition [2]: 36% |
| C=CCn1c(=O)c2[nH]cnc2n(CCCC)c1=O | – | inhibition [1]: 39% |
| C=CCn1c(=O)c2[nH]c(CC)nc2n(CCCC)c1=O | 100 µM | – |
| CCCCn1c(=O)n(Cc2cccc(F)c2)c(=O)c2[nH]c(Cc3ccc(NC(C)=O)cc3)nc21 | – | inhibition [2]: 46% |
| CCCCn1c(=O)n(CCC)c(=O)c2[nH]c(C)nc21 | 375 µM | – |
| C=CCn1c(=O)c2[nH]c(Cc3ccc(N)cc3)nc2n(CCCC)c1=O | 37 µM | – |
| C=CCn1c(=O)c2[nH]c(C)nc2n(CCCC)c1=O | 225 µM | – |
